ChEMBL document CHEMBL2321813, “Discovery of allosteric modulators of factor XIa by targeting hydrophobic domains adjacent to its heparin-binding site” (J Med Chem, 2013)
Activity calls are given as the source filed them. The rule behind the calls is not given here.

Tests used:
Coagulation factor XI [1] = biological target: T1, Coagulation factor XI (Homo sapiens, UniProt P03951); assay: Inhibition of human factor 11a using S2366 as substrate assessed as residual protease activity after 10 mins by spectrophotometry
T1 sequence (P03951 19-387 limits assumed): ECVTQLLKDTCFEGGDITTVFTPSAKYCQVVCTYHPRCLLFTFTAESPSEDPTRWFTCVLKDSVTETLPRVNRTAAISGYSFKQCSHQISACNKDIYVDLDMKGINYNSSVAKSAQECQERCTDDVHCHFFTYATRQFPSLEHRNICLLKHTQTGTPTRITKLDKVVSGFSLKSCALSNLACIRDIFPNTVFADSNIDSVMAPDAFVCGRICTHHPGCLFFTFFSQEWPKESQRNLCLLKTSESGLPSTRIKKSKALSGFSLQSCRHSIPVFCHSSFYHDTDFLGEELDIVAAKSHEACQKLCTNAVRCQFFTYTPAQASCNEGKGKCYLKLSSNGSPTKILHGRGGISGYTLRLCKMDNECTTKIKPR
T1 sequence (P03951 388-625 limits assumed): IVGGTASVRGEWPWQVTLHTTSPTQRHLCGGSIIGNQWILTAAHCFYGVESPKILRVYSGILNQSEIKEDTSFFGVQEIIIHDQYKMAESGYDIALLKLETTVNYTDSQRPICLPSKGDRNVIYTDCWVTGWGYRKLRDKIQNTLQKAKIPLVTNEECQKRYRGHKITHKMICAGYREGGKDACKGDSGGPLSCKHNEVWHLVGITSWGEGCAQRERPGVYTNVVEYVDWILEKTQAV
Summary of the method: (§1)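 FXIa at 0.765 nM (final) preincubated 10 min at 37 °C with compound (12 serial dilutions) in 50 mM Tris-HCl pH 7.4, 150 mM NaCl, 0.1% PEG8000, 0.02% Tween80. S2366 (345 μM final) then added. Initial rate read at 405 nm. Fractional residual activity fit to a logistic equation for IC50, Hill slope and ΔY.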

Coagulation factor XI [2] = biological target: T1, Coagulation factor XI; assay: Inhibition of human factor 11a using S2366 as substrate after 10 mins by spectrophotometry; summary of the method: as §1
Coagulation factor XI [3] = biological target: T1, Coagulation factor XI; assay: Binding affinity to human factor 11a-DEGR by spectrofluorometry
Summary of the method: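 Fluorescence titration of active-site dansylated FXIa (FXIa-DEGR, 250 nM) with aliquots of sulfated QAO in 50 mM Tris-HCl pH 7.4, 150 mM NaCl, 0.1% PEG8000 at 37 °C. Emission monitored at 547 nm (λex 345 nm). Change in fluorescence fit to the Hill equation to give apparent KD.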

Coagulation factor XI [4] = biological target: T1, Coagulation factor XI; assay: Inhibition of human recombinant factor 11a catalytic domain
Summary of the method: (§2)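 Recombinant FXI catalytic domain constructs (wild type, Arg530Ala, Lys529Ala/Arg530Ala/Arg532Ala) were expressed stably in HEK-293 cells. […] Inhibition was measured by S2366 hydrolysis in 50 mM Tris-HCl pH 7.4, 150 mM NaCl, 0.1% PEG8000, 0.02% Tween80 at 37 °C. Dose-response data were fit to the logistic equation.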

Homo sapiens [5] = organism: Homo sapiens; assay: Ratio of IC50 for human recombinant factor 11a catalytic domain Arg530Ala mutant to IC50 for human recombinant factor XIa catalytic domain; summary of the method: as §2
HEK293 [6] = assay: Inhibition of human recombinant factor 11a catalytic domain Lys529Ala/Arg530Ala/Arg532Ala triple mutant transfected in HEK293 cells using S2366 as substrate assessed as residual protease activity at 3 uM after 10 mins by spectrophotometry
Summary of the method: (§3)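 Full-length wild-type FXIa, FXIa catalytic domain, and the Lys529Ala/Arg530Ala/Arg532Ala catalytic domain mutant were recombinant proteins from stably transfected HEK-293 cells, activated with FXIIa. Residual activity was measured by S2366 hydrolysis with 3 μM compound, with or without 30 μM Polybrene.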

HEK293 [7] = assay: Inhibition of human recombinant factor 11a catalytic domain Lys535Ala/Lys539Ala double mutant transfected in HEK293 cells; assay type: cell-based
Coagulation factor XI [8] = biological target: T1, Coagulation factor XI; assay: Inhibition of human recombinant factor 11a catalytic domain transfected in HEK293 cells using S2366 as substrate assessed as residual protease activity at 3 uM after 10 mins by spectrophotometry; summary of the method: as §3
Plasma = assay: Anticoagulant activity in human plasma assessed as concentration required to double activated partial thromboplastin time; assay type: functional
Summary of the method: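 Citrated pooled normal human plasma. APTT: 10 μL compound mixed with 90 μL plasma and 100 μL prewarmed APTT reagent (0.2% ellagic acid), incubated 4 min at 37 °C, then clotting started with 100 μL prewarmed 25 mM CaCl2. Vehicle control was deionized water and/or organic vehicle. Clot time was read on a fibrometer. Data fit to a quadratic trend line to get the concentration doubling clotting time. Run in duplicate.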

Homo sapiens [9] = organism: Homo sapiens; assay: Ratio of IC50 for human recombinant factor 11a catalytic domain Lys529Ala/Arg530Ala/Arg532Ala triple mutant to IC50 for human recombinant factor XIa catalytic domain; summary of the method: as §2
[10] = biological target: Prothrombin (Homo sapiens) (UniProt P00734); assay: Inhibition of human thrombin assessed as residual protease activity at 500 uM after 10 mins by spectrophotometry
[11] = biological target: T2, Serine protease 1 (Bos taurus) (UniProt P00760); assay: Inhibition of bovine trypsin assessed as residual protease activity at 500 uM after 10 mins by spectrophotometry
T2 sequence (whole entry): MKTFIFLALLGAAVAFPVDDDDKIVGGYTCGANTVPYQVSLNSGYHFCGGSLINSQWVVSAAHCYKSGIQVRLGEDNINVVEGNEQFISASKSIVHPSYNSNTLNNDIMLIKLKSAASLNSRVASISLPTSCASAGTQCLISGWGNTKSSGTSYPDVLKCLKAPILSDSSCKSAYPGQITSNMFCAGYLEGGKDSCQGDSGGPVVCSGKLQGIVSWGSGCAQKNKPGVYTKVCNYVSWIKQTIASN

Coagulation factor XI [12] = biological target: T1, Coagulation factor XI; assay: Inhibition of human wild type full length factor 11a transfected in HEK293 cells using S2366 as substrate assessed as residual protease activity at 3 uM after 10 mins by spectrophotometry; summary of the method: as §3
[13] = biological target: Coagulation factor X (Homo sapiens) (UniProt P00742); assay: Inhibition of human factor 10a assessed as residual protease activity at 500 uM after 10 mins by spectrophotometry
Chain of Coagulation factor X (Homo sapiens) (P00742 41-179 limits assumed): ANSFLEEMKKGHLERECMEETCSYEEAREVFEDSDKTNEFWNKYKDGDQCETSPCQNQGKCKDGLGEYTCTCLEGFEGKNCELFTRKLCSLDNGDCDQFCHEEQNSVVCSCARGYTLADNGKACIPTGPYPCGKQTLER
Chain of Coagulation factor X (Homo sapiens) (P00742 235-488 limits assumed): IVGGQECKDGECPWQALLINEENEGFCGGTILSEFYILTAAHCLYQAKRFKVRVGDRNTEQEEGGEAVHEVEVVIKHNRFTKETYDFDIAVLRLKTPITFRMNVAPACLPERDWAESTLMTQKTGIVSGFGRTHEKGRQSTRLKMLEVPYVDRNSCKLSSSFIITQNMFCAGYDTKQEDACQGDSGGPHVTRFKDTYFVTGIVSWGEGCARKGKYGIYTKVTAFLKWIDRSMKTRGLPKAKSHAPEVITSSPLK

[14] = biological target: Chymotrypsinogen A (Bos taurus) (UniProt P00766); assay: Inhibition of bovine alpha-chymotrypsin assessed as residual protease activity at 500 uM after 10 mins by spectrophotometry

Row | SMILES | Efficacy (Coagulation factor XI [1]) [%] | IC50 (Coagulation factor XI [2]) [µM] | further results
1 | O=c1c2ccccc2nc(-c2ccc(OS(=O)(=O)O)cc2)n1CCCCCn1nncc1Cn1c(-c2ccc(OS(=O)(=O)O)cc2)nc2ccccc2c1=O | 94 | – | –
2 | O=c1c2ccccc2nc(-c2cccc(OS(=O)(=O)O)c2)n1CCCCn1cc(Cn2c(-c3ccc(OS(=O)(=O)O)cc3)nc3ccccc3c2=O)nn1 | 103 | 91 | Kd (Coagulation factor XI [3]): 91 µM
3 | CC(=O)Oc1cccc(-c2nc3ccccc3c(=O)n2Cc2cn(CCCCn3c(-c4cccc(OS(=O)(=O)O)c4)nc4ccccc4c3=O)nn2)c1 | – | > 1000 | –
4 | O=c1c2ccccc2nc(-c2ccc(OS(=O)(=O)O)cc2)n1CCCCCCn1cc(Cn2c(-c3ccc(OS(=O)(=O)O)cc3)nc3ccccc3c2=O)nn1 | 97 | 52 | inhibition (Coagulation factor XI [4]): Active; Ratio IC50 (Homo sapiens [5]): 2; Activity (HEK293 [6]): 4.9%; inhibition (HEK293 [7]): Active; Activity (Coagulation factor XI [8]): 6.3%; 2aPTT (Plasma): 950 µM; Ratio IC50 (Homo sapiens [9]): 5; inhibition [10]: inactive; inhibition [11]: inactive; Activity (Coagulation factor XI [12]): 4.2%; inhibition [13]: inactive; inhibition [14]: inactive; Kd (Coagulation factor XI [3]): 38 µM
5 | CC(=O)Oc1cc(OS(=O)(=O)O)cc(-c2nc3ccccc3c(=O)n2CCCCn2cc(Cn3c(-c4cc(O)cc(OS(=O)(=O)O)c4)nc4ccccc4c3=O)nn2)c1 | 96 | 153 | –
6 | COc1cc(-c2nc3ccccc3c(=O)n2CCCCn2cc(Cn3c(-c4cccc(OS(=O)(=O)O)c4)nc4ccccc4c3=O)nn2)ccc1OS(=O)(=O)O | 88 | 182 | –
7 | COc1cc(-c2nc3ccccc3c(=O)n2CCCCn2cc(COc3cc(-c4oc5cc(OS(=O)(=O)O)cc(OC)c5c(=O)c4OS(=O)(=O)O)ccc3OS(=O)(=O)O)nn2)ccc1OS(=O)(=O)O | 50 | 216 | –
8 | O=c1c2ccccc2nc(-c2ccc(OS(=O)(=O)O)cc2)n1CCCCn1cc(Cn2c(-c3ccc(OS(=O)(=O)O)cc3)nc3ccccc3c2=O)nn1 | 91 | 82 | 2aPTT (Plasma): 979 µM; inhibition [10]: inactive; inhibition [11]: inactive; inhibition [13]: inactive; inhibition [14]: inactive; Kd (Coagulation factor XI [3]): 84 µM
9 | O=c1c2ccccc2nc(-c2cccc(OS(=O)(=O)O)c2)n1CCCCn1cc(Cn2c(-c3cccc(OS(=O)(=O)O)c3)nc3ccccc3c2=O)nn1 | 100 | 102 | –
10 | O=c1c2ccccc2nc(-c2ccc(OS(=O)(=O)O)cc2)n1CCCCn1cc(Cn2c(-c3cccc(OS(=O)(=O)O)c3)nc3ccccc3c2=O)nn1 | 88 | 159 | –
11 | O=c1c2ccccc2nc(-c2cccc(OS(=O)(=O)O)c2)n1CCCCn1cc(Cn2c(-c3cc(OS(=O)(=O)O)cc(OS(=O)(=O)O)c3)nc3ccccc3c2=O)nn1 | 93 | 213 | –
12 | COc1cc(-c2nc3ccccc3c(=O)n2CCCCn2cc(Cn3c(-c4ccc(OS(=O)(=O)O)c(OC)c4)nc4ccccc4c3=O)nn2)ccc1OS(=O)(=O)O | 95 | 139 | –
13 | COc1cc(OS(=O)(=O)O)cc2oc(-c3ccc(OS(=O)(=O)O)c(OCc4cn(CCCCn5c(-c6cc(OC(C)=O)cc(OS(=O)(=O)O)c6)nc6ccccc6c5=O)nn4)c3)c(OS(=O)(=O)O)c(=O)c12 | 90 | 407 | –
14 | COc1cc(OS(=O)(=O)O)cc2oc(-c3ccc(OS(=O)(=O)O)c(OCc4cn(CCCCn5c(-c6cccc(OS(=O)(=O)O)c6)nc6ccccc6c5=O)nn4)c3)c(OS(=O)(=O)O)c(=O)c12 | – | > 1000 | –
15 | O=c1c2ccccc2nc(-c2ccc(OS(=O)(=O)O)cc2)n1CCCCCn1cc(Cn2c(-c3ccc(OS(=O)(=O)O)cc3)nc3ccccc3c2=O)nn1 | 89 | 59 | 2aPTT (Plasma): 1062 µM; inhibition [10]: inactive; inhibition [11]: inactive; inhibition [13]: inactive; inhibition [14]: inactive; Kd (Coagulation factor XI [3]): 37 µM
16 | CC(=O)Oc1cc(OS(=O)(=O)O)cc(-c2nc3ccccc3c(=O)n2CCCCn2cc(Cn3c(-c4cc(OS(=O)(=O)O)cc(OS(=O)(=O)O)c4)nc4ccccc4c3=O)nn2)c1 | 91 | 273 | –
17 | O=c1c2ccccc2nc(-c2cc(OS(=O)(=O)O)cc(OS(=O)(=O)O)c2)n1CCCCn1cc(Cn2c(-c3cc(OS(=O)(=O)O)cc(OS(=O)(=O)O)c3)nc3ccccc3c2=O)nn1 | – | > 1000 | –
18 | O=c1c2ccccc2nc(-c2ccc(OS(=O)(=O)O)cc2)n1Cc1cn(CCn2cc(Cn3c(-c4ccc(OS(=O)(=O)O)cc4)nc4ccccc4c3=O)nn2)nn1 | 98 | 305 | –
19 | O=c1c2ccccc2nc(-c2cccc(OS(=O)(=O)O)c2)n1CCCn1cc(Cn2c(-c3cccc(OS(=O)(=O)O)c3)nc3ccccc3c2=O)nn1 | 91 | 320 | –
